Values after ≈ are worked out from the molar mass of the structure shown.
Key:
Assay type in all cases: functional
Haemophilus influenzae [1] = assay: In vitro minimum inhibitory concentration for antibacterial activity against Haemophilus influenzae ATCC 33533 (ampicillin-resistant strain that produces beta-lactamase)
Procedure, shortened: (§1)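 Agar dilution MIC determined by the Japan Society of Chemotherapy standard method for aerobic bacteria.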

Haemophilus influenzae [2] = assay: In vitro minimum inhibitory concentration for antibacterial activity against Haemophilus influenzae ATCC 43095 (ampicillin-susceptible strain that does not produce beta-lactamase); procedure, shortened: as §1
Mus musculus [3] = assay: Effective dose in vivo, in mouse inoculated intraperitoneally with 1.47*10e3 CFU of erythromycin susceptible strain Streptococcus pneumoniae IID553; conditions: ip
Procedure, shortened: (§2)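 Mouse protection test: mice were infected intraperitoneally with erythromycin-susceptible S. aureus Smith or S. pneumoniae IID553. Compounds were given orally 1 h after inoculation.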

Staphylococcus aureus [4] = assay: In vitro minimum inhibitory concentration for antibacterial activity against erythromycin-susceptible strain Staphylococcus aureus […]
Procedure, shortened: (§3)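 MIC by agar dilution following the Japan Society of Chemotherapy standard method for aerobic bacteria. S. aureus 209P-JC and S. pneumoniae IID553 are erythromycin-susceptible strains.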

Staphylococcus aureus [5] = assay: In vitro minimum inhibitory concentration for antibacterial activity against Staphylococcus aureus B1 (inducibly MLSb-resistant strain encoded by the erm(C) gene); procedure, shortened: as §1
Streptococcus pneumoniae [6] = assay: In vitro minimum inhibitory concentration for antibacterial activity against erythromycin susceptible strain Streptococcus pneumoniae IID553
Streptococcus pneumoniae [7] = assay: In vitro minimum inhibitory concentration for antibacterial activity against erythromycin-susceptible strain Streptococcus pneumoniae IID553; procedure, shortened: as §3
Streptococcus pneumoniae [8] = assay: In vitro minimum inhibitory concentration for antibacterial activity against Streptococcus pneumoniae 210 (efflux-resistant strain encoded by the mef(A) gene); procedure, shortened: as §1
Streptococcus pneumoniae [9] = assay: In vitro minimum inhibitory concentration for antibacterial activity against Streptococcus pneumoniae 211 (MLSb-resistant strain encoded by the erm(B) gene); procedure, shortened: as §1
Staphylococcus aureus [10] = assay: In vitro minimum inhibitory concentration for antibacterial activity against Staphylococcus aureus SR138 (constitutively MLSb-resistant strain encoded by the erm(A) gene); procedure, shortened: as §1
Staphylococcus aureus [11] = assay: In vitro minimum inhibitory concentration for antibacterial activity against erythromycin susceptible strain Staphylococcus aureus Smith
Mus musculus [12] = assay: Effective dose in vivo, in mouse inoculated intraperitoneally with 5.80*10e7 CFU of erythromycin susceptible strain Staphylococcus aureus Smith; conditions: ip; procedure, shortened: as §2

`CC[C@H]1OC(=O)[C@H](C)[C@@H](OC(=O)Cc2ccc([N+](=O)[O-])cc2)[C@H](C)[C@@H](O[C@@H]2O[C@H](C)C[C@H](N(C)C)[C@H]2O)[C@@](C)(OC)C[C@@H](C)C(=O)[C@H](C)[C@@H](O)[C@]1(C)O` gave an MIC (Haemophilus influenzae [1]) of 50 µg/mL (≈ 66.4 µM), an MIC (Haemophilus influenzae [2]) of 50 µg/mL (≈ 66.4 µM) and an ED50 (Mus musculus [3]) of 39.1 mg/kg. The MIC (Staphylococcus aureus [4]) was 0.2 µg/mL (≈ 0.266 µM), the MIC (Staphylococcus aureus [5]) was 0.39 µg/mL (≈ 0.518 µM) and the MIC (Streptococcus pneumoniae [6]) was 0.1 µg/mL (≈ 0.133 µM). For the same compound, the MIC (Streptococcus pneumoniae [7]) was 0.2 µg/mL (≈ 0.266 µM), the MIC (Streptococcus pneumoniae [8]) was 0.2 µg/mL (≈ 0.266 µM) and the MIC (Streptococcus pneumoniae [9]) was greater than 100 µg/mL. For the same compound, the MIC (Staphylococcus aureus [10]) was greater than 100 µg/mL and the MIC (Staphylococcus aureus [11]) was 0.39 µg/mL (≈ 0.518 µM).
In the case of `CC[C@H]1OC(=O)[C@H](C)[C@@H](OC(=O)Cc2ccccc2)[C@H](C)[C@@H](O[C@@H]2O[C@H](C)C[C@H](N(C)C)[C@H]2O)[C@@](C)(OC)C[C@@H](C)C(=O)[C@H](C)[C@@H](O)[C@]1(C)O`, the MIC (Haemophilus influenzae [1]) is reported as 100 µg/mL (≈ 141 µM), the MIC (Haemophilus influenzae [2]) is reported as 100 µg/mL (≈ 141 µM) and the MIC (Staphylococcus aureus [4]) is reported as 1.56 µg/mL (≈ 2.2 µM). It also gave an MIC (Staphylococcus aureus [5]) of 6.25 µg/mL (≈ 8.83 µM), an MIC (Streptococcus pneumoniae [7]) of 0.78 µg/mL (≈ 1.1 µM) and an MIC (Streptococcus pneumoniae [8]) of 0.78 µg/mL (≈ 1.1 µM). For the same compound, the MIC (Streptococcus pneumoniae [9]) was greater than 100 µg/mL and the MIC (Staphylococcus aureus [10]) was greater than 100 µg/mL.
In the case of `CC[C@H]1OC(=O)[C@H](C)[C@@H](OC(=O)Cc2cccnc2)[C@H](C)[C@@H](OC2O[C@H](C)C[C@H](N(C)C)[C@H]2O)[C@@](C)(OC)C[C@@H](C)C2=NCCN3C(=O)O[C@@]1(C)[C@H]3[C@H]2C` (stereo partly drawn), the MIC (Haemophilus influenzae [1]) is reported as 3.13 µg/mL (≈ 4.12 µM), the MIC (Haemophilus influenzae [2]) is reported as 6.25 µg/mL (≈ 8.24 µM) and the MIC (Staphylococcus aureus [4]) is reported as 0.2 µg/mL (≈ 0.264 µM). The MIC (Staphylococcus aureus [5]) was 0.39 µg/mL (≈ 0.514 µM), the MIC (Streptococcus pneumoniae [7]) was 0.05 µg/mL (≈ 0.0659 µM) and the MIC (Streptococcus pneumoniae [8]) was 0.2 µg/mL (≈ 0.264 µM). The MIC (Streptococcus pneumoniae [9]) was greater than 100 µg/mL and the MIC (Staphylococcus aureus [10]) was greater than 100 µg/mL.
In the case of `CC[C@H]1OC(=O)[C@H](C)[C@@H](OC(=O)Cc2cccnc2)[C@H](C)[C@@H](OC2O[C@H](C)C[C@H](N(C)C)[C@H]2O)[C@@](C)(OC)C[C@@H](C)/C(=N\O)[C@H](C)[C@H]2OC(=O)O[C@@]21C` (stereo partly drawn), the MIC (Haemophilus influenzae [1]) is reported as 6.25 µg/mL (≈ 8.33 µM), the MIC (Haemophilus influenzae [2]) is reported as 3.13 µg/mL (≈ 4.17 µM) and the ED50 (Mus musculus [3]) is reported as 47.4 mg/kg. It also gave an ED50 (Mus musculus [12]) of 27.6 mg/kg, an MIC (Staphylococcus aureus [4]) of 0.2 µg/mL (≈ 0.267 µM) and an MIC (Staphylococcus aureus [5]) of 0.39 µg/mL (≈ 0.52 µM). For the same compound, the MIC (Streptococcus pneumoniae [6]) was 0.025 µg/mL (≈ 0.0333 µM), the MIC (Streptococcus pneumoniae [7]) was 0.025 µg/mL (≈ 0.0333 µM) and the MIC (Streptococcus pneumoniae [8]) was 0.1 µg/mL (≈ 0.133 µM). The MIC (Streptococcus pneumoniae [9]) was greater than 100 µg/mL, the MIC (Staphylococcus aureus [10]) was greater than 100 µg/mL and the MIC (Staphylococcus aureus [11]) was 0.39 µg/mL (≈ 0.52 µM).
Work on `CC[C@H]1OC(=O)[C@H](C)[C@@H](OC(=O)Cc2cccnc2)[C@H](C)[C@@H](OC2O[C@H](C)C[C@H](N(C)C)[C@H]2O)[C@@](C)(O)C[C@@H](C)/C(=N\O)[C@H](C)[C@@H](O)[C@]1(C)O` (stereo partly drawn) yielded an MIC (Haemophilus influenzae [1]) of 12.5 µg/mL (≈ 17.6 µM), an MIC (Haemophilus influenzae [2]) of 12.5 µg/mL (≈ 17.6 µM) and an MIC (Staphylococcus aureus [4]) of 1.56 µg/mL (≈ 2.2 µM). The MIC (Staphylococcus aureus [5]) was 1.56 µg/mL (≈ 2.2 µM), the MIC (Streptococcus pneumoniae [7]) was 0.39 µg/mL (≈ 0.549 µM) and the MIC (Streptococcus pneumoniae [8]) was 0.78 µg/mL (≈ 1.1 µM). The MIC (Streptococcus pneumoniae [9]) was greater than 100 µg/mL and the MIC (Staphylococcus aureus [10]) was greater than 100 µg/mL.
`CC[C@H]1OC(=O)[C@H](C)[C@@H](OC(=O)c2cccc(OC)c2)[C@H](C)[C@@H](OC2O[C@H](C)C[C@H](N(C)C)[C@H]2O)[C@@](C)(OC)C[C@@H](C)C(=O)[C@H](C)[C@@H](O)[C@]1(C)O` (stereo partly drawn) was tested, and the MIC (Haemophilus influenzae [1]) was 100 µg/mL (≈ 138 µM), the MIC (Haemophilus influenzae [2]) was greater than 100 µg/mL and the MIC (Staphylococcus aureus [4]) was 25 µg/mL (≈ 34.5 µM). The MIC (Staphylococcus aureus [5]) was 50 µg/mL (≈ 69.1 µM), the MIC (Streptococcus pneumoniae [7]) was 1.56 µg/mL (≈ 2.15 µM) and the MIC (Streptococcus pneumoniae [8]) was 1.56 µg/mL (≈ 2.15 µM). For the same compound, the MIC (Streptococcus pneumoniae [9]) was greater than 100 µg/mL and the MIC (Staphylococcus aureus [10]) was greater than 100 µg/mL.
`CC[C@H]1OC(=O)[C@H](C)[C@@H](OC(=O)Cc2cccnc2)[C@H](C)[C@@H](OC2O[C@H](C)C[C@H](N(C)C)[C@H]2O)[C@@](C)(O)C[C@@H](C)C(=O)[C@H](C)[C@H]2OC(=O)O[C@@]21C` (stereo partly drawn) showed an MIC (Haemophilus influenzae [1]) of 3.13 µg/mL (≈ 4.34 µM), an MIC (Haemophilus influenzae [2]) of 3.13 µg/mL (≈ 4.34 µM) and an MIC (Staphylococcus aureus [4]) of 0.2 µg/mL (≈ 0.277 µM). For the same compound, the MIC (Staphylococcus aureus [5]) was 0.39 µg/mL (≈ 0.541 µM), the MIC (Streptococcus pneumoniae [7]) was 0.05 µg/mL (≈ 0.0694 µM) and the MIC (Streptococcus pneumoniae [8]) was 0.2 µg/mL (≈ 0.277 µM). The MIC (Streptococcus pneumoniae [9]) was greater than 100 µg/mL and the MIC (Staphylococcus aureus [10]) was greater than 100 µg/mL.
